From ChEMBL document CHEMBL1821649, “Synthesis, characterization of some benzazoles bearing pyridine moiety: search for novel anticancer agents” (2011) come the findings set out here.

In the assay the test system is UO-31. The assay can be described thus: Antitumor activity against human UO31 cells at 10^-5 M after 48 hrs by SRB assay. It is filed as functional. The settings on record: UO-31, 48 h, read-out: GI. Put shortly:
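Single-dose screen following the National Cancer Institute Drug Evaluation Branch protocol, run on the NCI panel of 60 human tumour cell lines covering nine cancer types. Percent growth of treated cells was recorded and reported as percentage growth inhibition (GI%). Compounds meeting preset inhibition thresholds advanced to a five-dose, 10-fold dilution series.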
A general note: Sulforhodamine B stains cellular protein and so reports cell mass.

Turning to `Cc1cc2nc(-c3c(N)ncc(C#N)c3-c3ccc(O)cc3)[nH]c2cc1C`, the inhibition of growth at 10 µM came out at 33.4%.
